How the values were obtained:
[1] = target: T1, Very long chain fatty acid elongase 6 (Homo sapiens, UniProt Q9H5J4); test: Inhibition of human ELOVL6 expressed in Pichia pastoris using palmitoyl-CoA by long chain fatty acyl-CoA elongation assay
T1 sequence (Q9H5J4 whole entry): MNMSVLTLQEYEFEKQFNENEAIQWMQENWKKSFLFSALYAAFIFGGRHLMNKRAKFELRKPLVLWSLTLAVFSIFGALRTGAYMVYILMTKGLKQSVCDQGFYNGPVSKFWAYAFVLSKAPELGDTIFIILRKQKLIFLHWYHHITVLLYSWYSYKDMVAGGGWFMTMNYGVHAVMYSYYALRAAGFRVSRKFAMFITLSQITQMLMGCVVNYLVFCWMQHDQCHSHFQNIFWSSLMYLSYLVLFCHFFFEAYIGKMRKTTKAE
Outline: (§1)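 Microsomes (3 μg) from Pichia pastoris SMD1168 expressing FLAG-tagged human or mouse ELOVL6 were incubated 1 h at 37 °C in 100 mM potassium phosphate pH 6.5 with 40 μM palmitoyl-CoA, 20 μM malonyl-CoA plus [14C]-malonyl-CoA, 500 μM NADPH, 200 μM BSA and 1 μM rotenone. DMSO was 1.0% final. After HCl hydrolysis, filter-retained 14C was counted. IC50 came from nonlinear regression on % of control.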

[2] = target: T2, Very long chain fatty acid elongase 6 (Mus musculus, UniProt Q920L5); test: Inhibition of ELOVL6 in mouse H2.35 cells assessed as elongation index; assay type: cell-based
T2 sequence (Q920L5 whole entry): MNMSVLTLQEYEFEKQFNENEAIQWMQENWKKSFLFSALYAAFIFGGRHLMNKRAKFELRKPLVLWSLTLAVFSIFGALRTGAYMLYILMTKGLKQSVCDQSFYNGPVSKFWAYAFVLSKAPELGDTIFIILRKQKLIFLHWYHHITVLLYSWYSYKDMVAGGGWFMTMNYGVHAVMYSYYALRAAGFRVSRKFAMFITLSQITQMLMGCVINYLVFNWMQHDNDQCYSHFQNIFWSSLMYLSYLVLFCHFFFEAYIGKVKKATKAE
Outline: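 Subconfluent mouse hepatoma H2.35 cells were kept at 33 °C in DMEM with 200 nM dexamethasone and 4% FBS. Lipids were hydrolysed in NaOH at 70 °C, and fatty acids extracted and quantified by radio-HPLC. Elongation index = (C18:0 + C18:1) / (C16:0 + C16:1).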

[3] = target: T2, Very long chain fatty acid elongase 6; test: Inhibition of mouse ELOVL6 expressed in Pichia pastoris using palmitoyl-CoA by long chain fatty acyl-CoA elongation assay; outline: as §1
[4] = Unbound fraction in C57BL/6N mouse plasma; assay type: ADME, cell-free
Outline: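 Equilibrium dialysis was run with C57BL/6N mouse plasma adjusted to pH 7.4 and spiked with 1 μM compound, dialysed against PBS for 6 h at 37 °C. Both sides were analysed by LC-MS/MS. Unbound fraction = Cf/Cp × 100. Mean of n = 3.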

IC50 [1] [nM]	IC50 [2] [nM]	IC50 [3] [nM]	fraction unbound [4]	Structure (SMILES)
1410				O=C(Nc1ccc(F)cc1)OCC1(C2CC2)OC(=O)Nc2ccc(Cl)cc21 (stereo not given)
142				O=C(Nc1ccc(F)cc1)OCC1(C(F)(F)F)OC(=O)Nc2ccc(Cl)cc21 (stereo not given)
	50	20		O=C1Nc2ccc(-c3cn[nH]c3)cc2C(CNC(=O)c2ccc(F)cc2)(C(F)(F)F)O1 (single isomer, unassigned; (+))
	377	31	0.005	O=C(NCC1(C(F)(F)F)OC(=O)Nc2ccc(Cl)cc21)Nc1ccc(F)cc1 (single isomer, unassigned; (-))
			0.053	O=C1Nc2ccc(Cl)cc2C(CNC(=O)c2ccc(F)cc2)(C(F)(F)F)O1 (stereo not given)
	58	29		O=C1Nc2ccc(-n3cccn3)cc2C(CNC(=O)c2ccc(F)cc2)(C(F)(F)F)O1 (single isomer, unassigned; (+))
